Assay results reported in ChEMBL document CHEMBL3124893 (J Med Chem, 2014).

Tests used:
Adenosine receptor A3 [1] = biological target: T1, Adenosine receptor A3 (Rattus norvegicus, UniProt P28647); test: Displacement of [125I]-I-AB-MECA from rat adenosine A3 receptor expressed in RBL-2H3 cells after 60 mins by gamma counting analysis; assay type: cell-based
T1 sequence (P28647 whole entry): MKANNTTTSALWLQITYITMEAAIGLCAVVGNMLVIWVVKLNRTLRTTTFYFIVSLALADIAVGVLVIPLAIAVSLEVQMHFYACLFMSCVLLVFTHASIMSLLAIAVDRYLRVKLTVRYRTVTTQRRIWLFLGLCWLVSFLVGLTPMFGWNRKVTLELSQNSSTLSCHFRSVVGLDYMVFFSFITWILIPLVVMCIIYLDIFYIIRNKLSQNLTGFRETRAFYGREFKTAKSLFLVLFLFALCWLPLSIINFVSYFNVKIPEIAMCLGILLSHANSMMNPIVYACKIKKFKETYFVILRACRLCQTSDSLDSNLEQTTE

Adenosine receptor A3 [2] = biological target: T2, Adenosine receptor A3 (Homo sapiens, UniProt P0DMS8); test: Displacement of [125I]-I-AB-MECA from recombinant human adenosine A3 receptor expressed in CHO cells after 60 mins by gamma counting analysis; assay type: cell-based
T2 sequence (P0DMS8 whole entry): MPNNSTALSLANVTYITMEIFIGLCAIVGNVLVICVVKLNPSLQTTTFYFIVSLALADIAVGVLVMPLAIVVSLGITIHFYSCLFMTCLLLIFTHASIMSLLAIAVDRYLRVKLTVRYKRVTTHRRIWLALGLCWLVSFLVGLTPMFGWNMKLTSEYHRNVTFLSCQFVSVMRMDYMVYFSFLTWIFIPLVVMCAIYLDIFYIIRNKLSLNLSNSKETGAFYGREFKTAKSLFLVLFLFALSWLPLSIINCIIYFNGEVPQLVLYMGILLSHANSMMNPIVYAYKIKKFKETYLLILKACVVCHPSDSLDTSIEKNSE

Adenosine receptor A2a [3] = biological target: T3, Adenosine receptor A2a (Homo sapiens, UniProt P29274); test: Displacement of [3H]-CGS21680 from human adenosine A2A receptor expressed in HEK293 cells after 60 mins by scintillation counting analysis; assay type: cell-based
T3 sequence (P29274 whole entry): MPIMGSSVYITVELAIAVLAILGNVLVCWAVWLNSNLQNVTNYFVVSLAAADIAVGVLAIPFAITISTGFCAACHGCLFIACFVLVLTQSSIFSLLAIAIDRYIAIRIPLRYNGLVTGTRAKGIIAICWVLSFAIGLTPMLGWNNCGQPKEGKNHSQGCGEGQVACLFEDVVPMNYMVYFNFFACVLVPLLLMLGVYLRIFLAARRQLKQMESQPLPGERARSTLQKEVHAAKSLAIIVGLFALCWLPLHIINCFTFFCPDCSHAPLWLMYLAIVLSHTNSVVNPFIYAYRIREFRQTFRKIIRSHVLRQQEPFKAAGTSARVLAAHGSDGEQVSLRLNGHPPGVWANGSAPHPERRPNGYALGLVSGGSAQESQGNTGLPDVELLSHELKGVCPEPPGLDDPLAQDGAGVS
How it was run: (§1)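 HEK-293 hA2AAR membranes (20 μg) incubated 60 min at 25 °C with 15 nM [3H]CGS21680 and increasing ligand concentrations in 50 mM Tris·HCl pH 7.4, 10 mM MgCl2. Nonspecific binding defined with 10 μM NECA. GF/B filtration, scintillation counting. Ki by Cheng–Prusoff. For weak binders, percent inhibition measured at 10 μM, 3–5 duplicate determinations.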

[4] = biological target: T4, Adenosine receptor A3 (Homo sapiens) (UniProt P0DMS8); test: Antagonist activity at recombinant human adenosine A3 receptor expressed in CHO cells assessed as forskolin-induced intracellular cAMP production preincubated for 45 mins followed by forskolin challenge measured after 15 mins by liquid scintillation counting analysis in presence of rolipram and adenosine deaminase relative to NECA; assay type: functional, cell-based; set-up: scale not given: the % may be the effect or the level left
T4 sequence (whole entry): T2 sequence (P0DMS8 whole entry)
How it was run: (§2)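 CHO cells stably expressing hA3AR, plated 24 h, washed in DMEM/50 mM HEPES pH 7.4, treated with agonists and/or test compounds plus rolipram 10 μM and adenosine deaminase 3 U/mL. Forskolin 10 μM added after 45 min, incubation continued 15 min. Lysed in 0.1 M HCl. cAMP quantified by [3H]cAMP (2 nM)–PKA competitive binding, GF/C filtration, scintillation counting. Expressed relative to NECA full agonist (100%). Curves from three determinations.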

[5] = Antifibrotic activity in C57BL6/J mouse Prox24 cells assessed as inhibition of TGF-beta1-induced COL1A1 mRNA expression incubated for 1 hr followed by TGF-beta1 challenge measured after 6 hrs by real-time PCR analysis; assay type: functional
How it was run: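 mProx24 immortalized proximal tubular cells from C57BL6/J mouse kidneys in DMEM, 10% FCS, 37 °C, 5% CO2. Growth-arrested 24 h in 0.15% FCS. Pretreated 1 h with compound in DMEM/0.15% FCS (DMSO stocks 50, 20, 10, 1 mM), then human TGF-β1 5 ng/mL for 6 h. COL1A1 mRNA expressed relative to TGF-β1 alone (1.0). Mean ± SE of three experiments.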

[6] = biological target: T5, Adenosine receptor A1 (Homo sapiens) (UniProt P30542); test: Displacement of [3H]-R-PIA from recombinant human adenosine A1 receptor expressed in CHO cells at 10 uM after 60 mins by scintillation counting analysis relative to control; assay type: cell-based
T5 sequence (whole entry): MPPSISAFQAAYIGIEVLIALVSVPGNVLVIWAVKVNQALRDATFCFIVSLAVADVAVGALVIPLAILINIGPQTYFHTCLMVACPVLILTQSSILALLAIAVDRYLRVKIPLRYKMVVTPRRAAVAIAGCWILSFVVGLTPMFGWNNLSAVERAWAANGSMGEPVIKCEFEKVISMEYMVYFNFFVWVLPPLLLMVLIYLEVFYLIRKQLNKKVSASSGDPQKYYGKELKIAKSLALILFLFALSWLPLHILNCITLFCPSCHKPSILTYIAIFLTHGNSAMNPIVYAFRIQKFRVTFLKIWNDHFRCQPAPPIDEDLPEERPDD

Adenosine receptor A2a [7] = biological target: T3, Adenosine receptor A2a; test: Displacement of [3H]-CGS21680 from human adenosine A2A receptor expressed in HEK293 cells at 10 uM after 60 mins by scintillation counting analysis relative to control; assay type: cell-based; how it was run: as §1
Adenosine receptor A1 = biological target: T6, Adenosine receptor A1 (Homo sapiens, UniProt P30542); test: Displacement of [3H]-R-PIA from recombinant human adenosine A1 receptor expressed in CHO cells after 60 mins by scintillation counting analysis; assay type: cell-based
T6 sequence (P30542 whole entry): T5 sequence (whole entry)

[8] = biological target: T4, Adenosine receptor A3 (Homo sapiens); test: (§3) Partial agonist activity at recombinant human adenosine A3 receptor expressed in CHO cells assessed as stimulation of forskolin-induced intracellular cAMP production at 10 uM preincubated for 45 mins followed by forskolin challenge measured after 15 mins by liquid scintillation counting analysis in presence of rolipram and adenosine deaminase relative to NECA; assay type: functional, cell-based; how it was run: as §2
[9] = biological target: T7, Adenosine receptor A2b (Homo sapiens) (UniProt P29275); test: Agonist activity at recombinant human adenosine A2B receptor expressed in CHO cells assessed as activation of intracellular cAMP production at 10 uM in presence of rolipram and adenosine deaminase relative to NECA; assay type: functional, cell-based
T7 sequence (whole entry): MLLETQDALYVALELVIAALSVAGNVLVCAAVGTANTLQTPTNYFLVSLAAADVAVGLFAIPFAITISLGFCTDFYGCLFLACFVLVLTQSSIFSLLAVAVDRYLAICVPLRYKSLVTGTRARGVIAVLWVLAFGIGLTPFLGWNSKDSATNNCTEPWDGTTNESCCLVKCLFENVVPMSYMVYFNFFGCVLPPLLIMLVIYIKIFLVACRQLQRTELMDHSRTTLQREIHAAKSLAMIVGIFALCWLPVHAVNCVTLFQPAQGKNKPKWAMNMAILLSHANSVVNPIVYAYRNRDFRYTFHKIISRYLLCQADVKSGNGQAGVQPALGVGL
How it was run: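 CHO cells stably expressing hA2BAR, plated 24 h, washed in DMEM with 50 mM HEPES pH 7.4, then exposed to compounds with rolipram 10 μM and adenosine deaminase 3 U/mL (no forskolin). Lysed in 0.1 M ice-cold HCl. cAMP measured by competitive binding of [3H]cAMP (2 nM) to protein kinase A against a 0–16 pmol standard curve, filtration, scintillation counting.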

Adenosine receptor A3 [10] = biological target: T2, Adenosine receptor A3; test: as §3, with “production” for “production at 10 uM”, “deaminase” for “deaminase relative to NECA”; assay type: functional, cell-based; how it was run: as §2

Row | SMILES | Ki (Adenosine receptor A3 [1]) | Ki (Adenosine receptor A3 [2]) | Ki (Adenosine receptor A2a [3]) | Activity [4] | IC50 [5] | inhibition [6] | inhibition (Adenosine receptor A2a [7]) | Ki (Adenosine receptor A1) | max activation [8] | Activity [9] | EC50 (Adenosine receptor A3 [10])
1 | CCCCC#Cc1nc(NCc2cccc(Cl)c2)c2ncn([C@H]3[C@H](O)[C@H](O)[C@@H]4C[C@@H]43)c2n1 | 10.7 nM | 7.8 nM | 3310 nM | < 5% | 2.87 µM | 19% |  |  |  |  | 
2 | CCCCC#Cc1nc(NCc2cccc(F)c2)c2ncn([C@H]3[C@H](O)[C@H](O)[C@@H]4C[C@@H]43)c2n1 | 43 nM | 16 nM |  |  | 3.17 µM | 21% | 27% |  |  |  | 
3 | CCCCC#Cc1nc(NC2CCCC2)c2ncn([C@H]3[C@H](O)[C@H](O)[C@@H]4C[C@@H]43)c2n1 | 58 nM | 160 nM | 1760 nM |  | > 50 µM |  |  | 1580 nM |  |  | 
4 | CCCCC#Cc1nc(NCc2cccc(I)c2)c2ncn([C@H]3[C@H](O)[C@H](O)[C@@H]4C[C@@H]43)c2n1 | 26 nM | 12 nM | 2530 nM | < 5% | 7.88 µM | 48% |  |  |  |  | 
5 | CCCCC#Cc1nc(NC)c2ncn([C@H]3[C@H](O)[C@H](O)[C@@H]4C[C@@H]43)c2n1 | 231 nM | 4.9 nM | 7490 nM |  | 0.83 µM | 14% |  |  | 29.1% | 15.7% | 45.8 nM
6 | CCCCC#Cc1nc(NCc2cccc(Br)c2)c2ncn([C@H]3[C@H](O)[C@H](O)[C@@H]4C[C@@H]43)c2n1 | 59 nM | 8.6 nM | 3150 nM | < 5% | 10.4 µM | 38% |  |  |  |  | 
7 | CCCCC#Cc1nc(NCC)c2ncn([C@H]3[C@H](O)[C@H](O)[C@@H]4C[C@@H]43)c2n1 | 176 nM | 6.7 nM | 2860 nM |  | 0.84 µM | 31% |  |  |  |  | 
8 | CCCCC#Cc1nc(N)c2ncn([C@H]3[C@H](O)[C@H](O)[C@@H]4C[C@@H]43)c2n1 | 65 nM | 16.2 nM | 100 nM |  | 6.12 µM | 29% |  |  |  |  | 
9 | CCCCC#Cc1nc(NC2CC2)c2ncn([C@H]3[C@H](O)[C@H](O)[C@@H]4C[C@@H]43)c2n1 | 39 nM | 9.2 nM | 2200 nM |  | 11.8 µM |  |  | 2170 nM |  |  | 
